Measurements taken from BindingDB's records for doi:10.1021/acs.jmedchem.7b00924 (University of Copenhagen, 2017).

Biological target: T1, Sodium- and chloride-dependent betaine transporter (Mus musculus, UniProt P31651)
T1 sequence (P31651 whole entry): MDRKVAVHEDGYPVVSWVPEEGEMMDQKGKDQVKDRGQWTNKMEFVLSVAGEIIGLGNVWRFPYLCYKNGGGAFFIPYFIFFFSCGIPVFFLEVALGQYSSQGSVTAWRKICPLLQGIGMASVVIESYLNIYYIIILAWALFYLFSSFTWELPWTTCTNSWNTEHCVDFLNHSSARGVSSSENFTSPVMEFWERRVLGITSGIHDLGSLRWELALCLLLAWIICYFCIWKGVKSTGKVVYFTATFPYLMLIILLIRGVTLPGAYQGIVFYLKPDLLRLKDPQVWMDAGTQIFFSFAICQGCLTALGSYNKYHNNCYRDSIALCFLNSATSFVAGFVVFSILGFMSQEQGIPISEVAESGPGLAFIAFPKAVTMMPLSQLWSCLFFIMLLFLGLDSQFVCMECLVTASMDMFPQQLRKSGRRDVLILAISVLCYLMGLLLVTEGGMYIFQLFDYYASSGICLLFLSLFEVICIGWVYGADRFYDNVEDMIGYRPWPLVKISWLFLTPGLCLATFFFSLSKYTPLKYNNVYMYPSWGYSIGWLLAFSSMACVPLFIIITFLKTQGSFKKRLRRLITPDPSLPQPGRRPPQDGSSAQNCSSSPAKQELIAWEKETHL
Assay: Inhibition of mouse BGT1 expressed in HEK293 cells assessed as reduction in [3H]GABA uptake after 3 mins by scintillation counting method
In short: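 HEK293 lines stably expressing a single mouse GAT subtype, kept under blasticidin-S (5 µg/mL) selection. Cells were assayed about 24 h after plating with 30 nM [3H]GABA plus varying compound concentrations for 3 min at 37 °C in HBSS buffered with 20 mM HEPES (1 mM CaCl2, 1 mM MgCl2, pH 7.4). Cells were washed ice-cold and radioactivity counted. IC50 came from sigmoidal variable-slope fits.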

- IC50: 126 µM
SMILES: O=C(NC1CCN(Cc2cccc(OC(F)(F)F)c2)CC1)c1ccc(Cl)cc1Cl
